Measurements published in ChEMBL document CHEMBL3992522, “Antileishmanial Activity of Pyrazolopyridine Derivatives and Their Potential as an Adjunct Therapy with Miltefosine” (J Med Chem, 2017).
Converted amounts (≈) assume the structure as drawn. The source made the active and inactive calls. The calls are words filed in the database; no cut-off is given here.

Tests used:
Leishmania donovani [1] = test: Antileishmanial activity against Leishmania donovani amastigote forms infected in Balb/c mouse assessed as inhibition of parasitic burden in spleen at 50 mg/kg, ip administered for 5 consecutive days measured on day 7 post last treatment by Giemsa staining based assay relative to control; format: functional; conditions: 168 h
Mus musculus [2] = test: Increase in IL-12 level in Balb/c mouse splenocytes infected with Leishmania donovani amastigote forms at 25 mg/kg, ip co-treated with 5 mg/kg, po miltefosine administered for 5 consecutive days measured on day 4 post last treatment by sandwich ELISA relative to control; format: functional
Procedure, shortened: (§1)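 Splenocytes (2×10^6) from treated infected BALB/c mice taken on day 4 or 7 post-treatment. Cultured in phenol-red-free RPMI 1640 with 5 μg/mL soluble L. donovani antigen for 72 h at 37 °C, 5% CO2. Supernatant cytokines measured by sandwich ELISA against a standard curve. Mean ± SD, n = 5 mice per group, three independent experiments.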

[3] = Cytotoxicity against African green monkey Vero cells assessed as reduction in cell viability after 72 hrs by MTT assay; format: cell-based; conditions: chlorocebus sabaeus
Procedure, shortened: (§2)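 Vero and J774 cells seeded at 1×10^5 per well for 24 h, then exposed 72 h to seven two-fold dilutions from 500 to 7.81 μM. MTT solution (5 mg/mL stock) added for 2 h at 37 °C, formazan dissolved in DMSO and read at 540 nm. CC50 derived by the Huber and Koella method.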

Leishmania donovani [4] = test: Antileishmanial activity against Leishmania donovani amastigote forms infected in Balb/c mouse assessed as inhibition of parasitic burden in spleen at 50 mg/kg, ip administered for 5 consecutive days measured 1 week post last treatment by Giemsa staining based assay relative to control; format: functional; conditions: 168 h
[5] = Stability in pH 1.2 simulated gastric fluid at 5 ug/ml after 120 mins by HPLC method
Procedure, shortened: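 Incubated in simulated gastric fluid (pH 1.2) or simulated intestinal fluid (pH 6.5); percentage remaining intact determined after 120 min.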

Leishmania donovani [6] = test: Antileishmanial activity against Leishmania donovani amastigote forms infected in Balb/c mouse assessed as inhibition of parasitic burden in liver at 200 mg/kg, ip administered for 5 consecutive days measured on day 7 post last treatment by Giemsa staining based assay relative to control; format: functional; conditions: Leishmania donovani, ip, 168 h
Mus musculus [7] = test: Restoration of T cell proliferation in Balb/c mouse splenocytes infected with Leishmania donovani amastigote forms at 25 mg/kg, ip co-treated with 5 mg/kg, po miltefosine administered for 5 consecutive days measured on day 4 post last treatment followed by soluble Leishmania donovani promastigote antigen-stimulation for 72 hrs by MTT assay relative to control; format: functional
Procedure, shortened: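 Splenocytes from treated infected BALB/c mice (day 4 or 7 post-treatment) isolated by Ficoll gradient, plated at 10^5/well in triplicate in phenol red-free RPMI 1640, stimulated with 5 μg/mL SLA for 72 h at 37 °C, 5% CO2. Proliferation read by MTT (0.5 mg/mL), formazan dissolved in DMSO, OD 540 nm.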

Leishmania donovani [8] = test: Antileishmanial activity against Leishmania donovani MHOM/IN/80/DD8 promastigote forms harboring luciferase gene after 72 hrs by Steady-Glo reagent based two fold dilution assay; format: functional; conditions: MHOM/IN/80/DD8, 72 h
Procedure, shortened: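 Promastigotes or J774-resident amastigotes treated 72 h with six two-fold dilutions from 200 µM down to 6.25 µM. Luciferase RLU fitted by four-parameter Hill non-linear regression to derive the […] inhibitory concentration (MIC).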

[9] = Apparent clearance in Swiss mouse at 50 mg/kg, po by LC-MS/MS analysis; format: ADME, organism-based; conditions: in vivo
Leishmania donovani [10] = test: Antileishmanial activity against Leishmania donovani MHOM/IN/80/DD8 promastigote forms harboring luciferase gene at 7.19 uM up to 72 hrs by MTT assay relative to control; format: functional; conditions: MHOM/IN/80/DD8, 72 h
Leishmania donovani [11] = test: Antileishmanial activity against Leishmania donovani amastigote forms infected in Balb/c mouse assessed as reduction in liver weight at 12.5 to 200 mg/kg, ip administered for 5 consecutive days co-treated with 5 to 25 mg/kg, po miltefosine; format: functional, organism-based
Leishmania donovani [12] = test: Antileishmanial activity against Leishmania donovani MHOM/IN/80/DD8 amastigote forms harboring luciferase gene infected in mouse J774 cells at 4.05 uM up to 72 hrs by Giemsa staining based assay relative to control; format: functional; conditions: MHOM/IN/80/DD8, J774, 72 h
Procedure, shortened: (§3)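 J774 macrophages in chamber slides infected with Dd8 promastigotes (1:10 cell:parasite in methods; 1:8 in legend) for 24 h, then treated 48 and 72 h. Cells methanol-fixed, stained with 20% Giemsa. Amastigotes per 100 macrophages counted against untreated infected controls.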

Leishmania donovani [13] = test: Induction of apoptosis in Leishmania donovani MHOM/IN/80/DD8 promastigote forms assessed as cell rounding at 50 uM after 48 hrs by propidium iodide staining based fluorescent microscopic method; format: functional
Leishmania donovani [14] = test: Antileishmanial activity against Leishmania donovani MHOM/IN/80/DD8 amastigote forms harboring luciferase gene infected in mouse J774 cells at 50 uM up to 72 hrs by Giemsa staining based assay relative to control; format: functional; conditions: MHOM/IN/80/DD8, J774, 72 h; procedure, shortened: as §3
[15] = Cytotoxicity against mouse J774 cells assessed as cell viability […] after 72 hrs by MTT assay relative to control; format: cell-based; conditions: read-out: Activity; procedure, shortened: as §2
[16] = Half life in mouse liver S9 fractions at 1 mM in presence of NADPH by HPLC method; format: ADME, tissue-based
Leishmania donovani [17] = test: Antileishmanial activity against Leishmania donovani amastigote forms infected in Balb/c mouse assessed as inhibition of parasitic burden in liver at 25 mg/kg, ip administered for 5 consecutive days measured on day 7 post last treatment by Giemsa staining based assay relative to control; conditions: 168 h
[18] = Metabolic stability in mouse liver S9 fractions assessed as rate constant for metabolism at 1 mM after 60 mins in presence of NADPH by HPLC method; format: ADME, tissue-based
Leishmania donovani [19] = test: Antileishmanial activity against Leishmania donovani amastigote forms infected in Balb/c mouse assessed as reduction in spleen weight at 12.5 to 200 mg/kg, ip administered for 5 consecutive days; format: functional, organism-based
Mus musculus [20] = test: Increase in iNOS mRNA expression level in Balb/c mouse splenocytes infected with Leishmania donovani amastigote forms at 25 mg/kg, ip cotreated with 5 mg/kg, po miltefosine for 5 consecutive days measured on day 7 post last treatment by RT-PCR assay relative to control; format: functional
Procedure, shortened: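 Infected BALB/c mice dosed for 5 consecutive days (test compound i.p. in 8% DMSO, miltefosine oral), n = 5 per group; splenocytes taken day 4 and day 7 post-treatment. Total RNA extracted and iNOS mRNA quantified by real-time PCR, normalized to mouse β-actin, expressed as fold change over uninfected controls.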

Leishmania donovani [21] = test: Antileishmanial activity against Leishmania donovani amastigote forms infected in Balb/c mouse assessed as inhibition of parasitic burden in spleen at 200 mg/kg, ip administered for 5 consecutive days measured on day 7 post last treatment by Giemsa staining based assay relative to control; format: functional; conditions: Leishmania donovani, ip, 168 h
Mus musculus [22] = test: Decrease in IL-10 level in Balb/c mouse splenocytes infected with Leishmania donovani amastigote forms at 25 mg/kg, ip co-treated with 5 mg/kg, po miltefosine administered for 5 consecutive days measured on day 4 post last treatment by sandwich ELISA relative to control; format: functional; procedure, shortened: as §1

## COc1ccc(C2C3=C(CCC3=O)Nc3c2c(-c2c[nH]c4ccccc24)nn3-c2ccc(Cl)c(Cl)c2)cc1OC (configuration not stated)
Leishmania donovani [1]
  inhibition in vivo at 50 mg/kg: > 91%
Mus musculus [2]
  fold change (FC): 12.7
[3]
  CC50 at 72 h: 438 µM
Leishmania donovani [4]
  inhibition in vivo at 50 mg/kg: > 93%
[5]
  Stability: 85%
Leishmania donovani [6]
  inhibition in vivo at 200 mg/kg: 93%
Mus musculus [7]
  fold change (FC): 9.9
Leishmania donovani [8]
  MIC: 50 µM (≈ 28.6 µg/mL)
[9]
  CL/F: 47.3 mL/min/kg
Leishmania donovani [10]
  inhibition at 7.19 µM: > 95%
Leishmania donovani [11]
  Activity: Active
Leishmania donovani [12]
  inhibition at 4.05 µM: > 93%
Leishmania donovani [13]
  Activity: Active
Leishmania donovani [14]
  inhibition at 50 µM: > 93%
[15]
  viability at 72 h: > 95%
[16]
  half-life at 1000 µM: 50.5 min
Leishmania donovani [17]
  inhibition in vivo at 25 mg/kg: > 48%
[18]
  k el at 1 h, 1000 µM: 0.000217 s⁻¹
Leishmania donovani [19]
  Activity: Active
Mus musculus [20]
  fold change (FC): 8.5
Leishmania donovani [21]
  inhibition in vivo at 200 mg/kg: 90%
Mus musculus [22]
  inhibition (INH): 91%
